Series [1] is described as follows: Apical-to-basolateral permeability across Caco-2 monolayers. It is filed as in vitro ADME. The note with it: human.
The next series deals with Capan-2 cells. Put plainly: Cell proliferation. The series is classed as cell-based. The note with it: Homo sapiens, Capan-2, pH 6, read-out: GI50 Capan-2. Summed up:
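Capan-2 cells (passages 50-54) in antibiotic-free RPMI-1640 plus 10% FBS were plated at 125,000 per well and allowed 24 h to attach. After a rinse with pH 6.0 uptake buffer, they received test compound in the same buffer (twofold series, 4 to 0.25 mmol/L; buffer-only wells as 100% viability) for 4 h at 37 °C. Two washes and 24 h recovery in medium followed.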

The target in series [2] is T1, PEPT1 (Homo sapiens, UniProt P46059).
T1 sequence (P46059 1-708): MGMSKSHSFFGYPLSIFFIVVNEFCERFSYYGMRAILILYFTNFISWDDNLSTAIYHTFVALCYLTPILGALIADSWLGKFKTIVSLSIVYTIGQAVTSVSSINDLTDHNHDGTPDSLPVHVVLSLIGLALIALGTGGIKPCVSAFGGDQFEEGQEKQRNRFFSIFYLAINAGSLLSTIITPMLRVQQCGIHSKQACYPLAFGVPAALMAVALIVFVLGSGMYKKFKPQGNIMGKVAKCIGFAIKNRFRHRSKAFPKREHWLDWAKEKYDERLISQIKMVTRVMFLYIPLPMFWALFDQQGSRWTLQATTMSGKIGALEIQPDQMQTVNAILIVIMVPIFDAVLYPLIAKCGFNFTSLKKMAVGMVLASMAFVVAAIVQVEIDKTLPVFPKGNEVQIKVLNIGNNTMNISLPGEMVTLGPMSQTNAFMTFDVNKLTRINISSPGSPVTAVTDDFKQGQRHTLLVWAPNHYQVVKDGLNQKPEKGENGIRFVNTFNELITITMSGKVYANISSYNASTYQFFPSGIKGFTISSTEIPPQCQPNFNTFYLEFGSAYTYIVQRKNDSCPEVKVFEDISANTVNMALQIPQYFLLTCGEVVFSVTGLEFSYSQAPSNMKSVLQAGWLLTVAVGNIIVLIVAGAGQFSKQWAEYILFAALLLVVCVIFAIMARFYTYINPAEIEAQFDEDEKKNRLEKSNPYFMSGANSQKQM
Put plainly: [3H]Gly-Sar uptake inhibition in Capan-2 cells. It is filed as cell-based.

Series [3] deals with T1, PEPT1. Put plainly: [3H]Gly-Sar uptake inhibition in AsPC-1 cells. The series is classed as cell-based.
Another series has as its system AsPC-1 cells. The series is described as follows: Cell proliferation. It is filed as cell-based. As to conditions: Homo sapiens, ASPC1, pH 6, read-out: GI50 AsPC-1. An outline of the steps: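 AsPC-1 cells (passages 63-65) were grown antibiotic-free in RPMI-1640 with 10% FBS, seeded at 125,000 cells/well and left 24 h. They were washed with pH 6.0 uptake buffer and exposed 2 h at 37 °C to test compound (2-fold dilutions, 4 to 0.25 mmol/L, in that buffer); buffer alone served as 100% viability. Cells were washed twice and recovered 24 h in medium.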

Series [4] concerns the target T1, PEPT1. The series is described as follows: [3H]Gly-Sar uptake inhibition in Caco-2 cells. It is filed as cell-based.

In general, Papp refers to a coefficient for how fast a substance crosses the barrier. A low value points to poor permeation. As usually defined, the GI50 is the concentration giving 50% growth inhibition. The term IC50 denotes the point on the concentration scale where inhibition reaches its midpoint. Read a low IC50 as inhibition by little substance. Regarding `O=c1[nH]c(=O)n([C@H]2C[C@H](O)[C@@H](CO)O2)cc1F` [floxuridine, 5-fluoro-2′-deoxyuridine, reference compound], in series [1], the Papp at 2 h, 0.1 mM stood at 0.69 ± 0.1 ×10⁻⁶ cm/s. Also, the concentration for 50% growth inhibition (GI50) with Capan-2 cells and in the series on AsPC-1 cells was over 4 mM each time. Further, the results for the half-inhibitory concentration (IC50) at PEPT1 [2], at PEPT1 [3] and against PEPT1 [4] were 16.1 ± 6.71 mM, 6.63 ± 1.52 mM and 8.43 ± 2.66 mM, respectively.

The record behind these values is PMC2659690 (Molecular Pharmaceutics, 2008).
